Screening results as filed in PubChem BioAssay.
Most compounds without a hit are left out; they make up all but 3% or so of the library.
Cneo AK release: causes C. neoformans cell lysis; adenylate kinase release luminescence, 4 h; normalised: neutral wells 0, clomiphene wells 100; lysis activity, % at 15 µM; actives 0.2% (n = 360,000); AID 651654;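 active = mean lysis activity across replicates of at least 80%, whatever share of replicates individually reach that level; inactive = mean lysis activity below 80%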
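Material – Cryptococcus neoformans yeast cells · Quantity – 5 × 10^6 yeast cells/mL · Buffer or medium – YPD medium · Compound – single dose · Timing – 4 h static compound exposure, 37 °C, read 1 h post-reagent · Signal – adenylate kinase release luminescence · Read-out basis – lysis from increased AK signal · Benchmarks – Clomiphene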
S100A4 inh HTS: blocks human S100A4 binding to myosin IIA peptide. S100A4/TAMRA-MyoIIA peptide fluorescence polarization. inhibition, % at 10.7 µM. actives 0.14% (n = 360,000). AID 652163;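 active = mean inhibition of at least 70% across replicates, with every replicate also reaching that level; inconclusive = mean inhibition reaches 70% but some replicates fall short; inactive = mean inhibition below 70%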
Target sequence (P26447 whole entry, looked up): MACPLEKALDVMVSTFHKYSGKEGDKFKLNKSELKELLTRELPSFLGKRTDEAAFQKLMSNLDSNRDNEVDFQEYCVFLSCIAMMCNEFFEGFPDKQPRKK
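Test system – S100A4 monomer (human) · Compound – single-point compound testing · Schedule – 5 min incubation before reading · Probe or stimulus – TAMRA-labelled myosin IIA heavy-chain peptide probe, 5 nM · Benchmarks – neutral control DMSO, positive control TFP · Medium – Calcium-containing HEPES buffer, pH 7.2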
C2C12 statin: suppression of simvastatin myotoxicity | C2C12 myotubes + simvastatin, ATP luminescence, 48 h; scaled: DMSO 0, geranylgeraniol control 100 | rescue of ATP level, % at 7.49 µM | actives 0.78% (n = 330,000) | AID 602340;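 active = mean ATP rescue above about 67%, or every replicate alone reaching that limit, limit read from the data, passing the limit was not always enough; inconclusive = no clear call, values can overlap the other calls; inactive = mean under the limit and some replicate under it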;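 note: myotubes were challenged with 10 µM simvastatin during compound exposure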
SIRT5 block: blocks human SIRT5 desuccinylation of peptide; inhibition, % at 15 µM; Purified SirT5, succinyl-peptide AMC, trypsin-coupled fluorescence; AID 652115; Q9NXA8; actives 1.1% (n = 330,000); in the data active = inhibition above about 15%; inconclusive = no clear call, values can overlap the other calls
Target sequence (Q9NXA8 whole entry, looked up): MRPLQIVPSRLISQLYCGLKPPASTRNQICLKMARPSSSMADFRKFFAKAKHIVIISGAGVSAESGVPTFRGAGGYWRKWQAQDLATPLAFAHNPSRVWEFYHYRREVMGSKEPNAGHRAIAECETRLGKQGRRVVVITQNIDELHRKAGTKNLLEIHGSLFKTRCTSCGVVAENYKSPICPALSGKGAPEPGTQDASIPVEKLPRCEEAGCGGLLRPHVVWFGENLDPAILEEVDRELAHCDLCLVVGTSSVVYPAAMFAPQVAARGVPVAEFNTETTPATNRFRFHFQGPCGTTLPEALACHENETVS
PGC1a acetyl inh: modulators of PGC1a acetylation; U2OS PGC1a acetylation, AlphaScreen anti-acetyl-lysine; with virally co-expressed GCN5 acetyltransferase; inhibition, % at 15.6 µM; actives 0.17% (n = 350,000); AID 651687;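 active = every replicate shows inhibition of at least 40%; inconclusive = mean inhibition at least 40% but some replicate below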;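 note: 0% = neutral control wells and 100% = positive control wells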
rRNA inh HTS: selective bacterial rRNA inhibition in E. coli; GFP signal change (wild-type ribosome), % (concentration not given with the values); actives 1.6% (n = 350,000); E. coli WT GFP vs humanized-ribosome RFP mutants, fluorescence, 24 h; hits give low values; DMSO median 0, no signal -100;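 active = significant combined selectivity score with lowered wild-type GFP, culture density cut under 30%, mutant RFP and density less affected; inactive = any of these conditions unmet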
* hit, by the source's call; ! = a repeat was not active.

How did Cc1cc(C(=O)Nc2cccc3c2O[C@H](CN(C)Cc2ccc(Oc4ccccc4)cc2)[C@@H](C)CN([C@H](C)CO)C3=O)n(C)n1 do in these assays?
Cneo AK release: 5; S100A4 inh HTS: 9; C2C12 statin: -48; SIRT5 block: 17*; PGC1a acetyl inh: -5; rRNA inh HTS: -2

What do the screens show for `COc1cccc(OC)c1OCCN1CCCC1`?
Cneo AK release: 1; S100A4 inh HTS: 1; C2C12 statin: -7; SIRT5 block: 21*; rRNA inh HTS: 0

What do the screens show for `Cc1cccc(S(=O)(=O)N2CCCCN3[C@H](CO)[C@H](c4ccc(-c5ccccc5)cc4)[C@@H]3C2)c1`?
Cneo AK release: -2; S100A4 inh HTS: 7; SIRT5 block: -1; PGC1a acetyl inh: -4

Results for C[C@H]1COCc2cnnn2CC[C@@H](Cc2ccccc2)C(=O)N1 ?
rRNA inh HTS: 1

Results for COc1ccccc1C#Cc1cnc2c(c1)C(=O)N([C@@H](C)CO)C[C@@H](C)[C@H](CN(C)S(=O)(=O)c1cn(C)cn1)O2 ?
Cneo AK release: 11; S100A4 inh HTS: 8; C2C12 statin: 0; SIRT5 block: 3; PGC1a acetyl inh: 3; rRNA inh HTS: -2

Results for COc1ccc(NC(=O)Nc2ccc3c(c2)C(=O)N([C@H](C)CO)C[C@H](C)[C@H](CN(C)C(=O)Nc2cccc4ccccc24)OCCCC[C@H](C)O3)cc1 ?
Cneo AK release: 2; S100A4 inh HTS: 1; C2C12 statin: 21; SIRT5 block: 14; PGC1a acetyl inh: -13; rRNA inh HTS: 3

How did O=C(C1CCOCC1)N1CC[C@@H]2[C@H]1c1cc(Br)ccc1N[C@@H]2CO do in these assays?
Cneo AK release: 87*; S100A4 inh HTS: 0; C2C12 statin: 17; SIRT5 block: 6; PGC1a acetyl inh: 11; rRNA inh HTS: 5

What do the screens show for `CN(C)S(=O)(=O)n1cc(/C=C(\NC(=O)c2ccccc2Cl)C(=O)NCCCn2ccnc2)c2ccccc21`?
S100A4 inh HTS: 23; C2C12 statin: -10; SIRT5 block: 19*; PGC1a acetyl inh: -5; rRNA inh HTS: 7

Results for COC(=O)C1=C(C)N(Cc2ccccc2)C(=S)NC1c1cccc(OC)c1 (stereo not drawn) ?
S100A4 inh HTS: 0; SIRT5 block: -1; rRNA inh HTS: -29*

Results for Nc1cc(Cl)ccc1Oc1ccccc1 ?
Cneo AK release: 5; C2C12 statin: -1; PGC1a acetyl inh: 8

How did CN(C)S(=O)(=O)c1ccc(C(=O)Nc2nnc(-c3ccco3)o2)cc1 do in these assays?
Cneo AK release: 2; S100A4 inh HTS: 2; C2C12 statin: -9; SIRT5 block: 16*; PGC1a acetyl inh: -7; rRNA inh HTS: -7

Results for Fc1ccc(-n2cc(-c3ccccc3)c3c(N4CCOCC4)ncnc32)cc1 ?
S100A4 inh HTS: 3; SIRT5 block: 8; PGC1a acetyl inh: 3; rRNA inh HTS: -24*

Results for CC(C)CC#Cc1ccc2c(c1)O[C@@H](CN(C)Cc1ccccn1)[C@@H](C)CN([C@H](C)CO)S2(=O)=O ?
Cneo AK release: -12; S100A4 inh HTS: 9; C2C12 statin: 9; SIRT5 block: 8; PGC1a acetyl inh: -10; rRNA inh HTS: -21

Results for Cc1ccc(NC(=S)N(C)N)cc1Cl ?
Cneo AK release: 1; S100A4 inh HTS: 1; C2C12 statin: 16; SIRT5 block: 1; PGC1a acetyl inh: -4; rRNA inh HTS: -25*

How did O=C(NCCNC(=O)Oc1cccc2ccccc12)Oc1cccc2ccccc12 do in these assays?
Cneo AK release: 0; S100A4 inh HTS: -1; C2C12 statin: 5; SIRT5 block: 26*; PGC1a acetyl inh: 1; rRNA inh HTS: -6

How did Cc1cc(C)nc(N2CCC(C(=O)NCc3ccco3)CC2)n1 do in these assays?
Cneo AK release: 1; C2C12 statin: 3; PGC1a acetyl inh: 95*

How did CSc1ccccc1NC(=S)N/N=C/c1cccn1Cc1cccc(C)c1 do in these assays?
S100A4 inh HTS: -1; SIRT5 block: 2; PGC1a acetyl inh: 2; rRNA inh HTS: 12

Results for C[C@@H]1CCCCO[C@@H](CN(C)C(=O)C2CCCCC2)[C@H](C)CN([C@@H](C)CO)C(=O)c2cc(NC(=O)CCCN(C)C)ccc2O1 ?
rRNA inh HTS: 2

Results for C[C@@H]1CN([C@@H](C)CO)C(=O)c2cc(/C=C/c3ccccc3)cnc2O[C@@H]1CN(C)S(=O)(=O)c1ccc(F)cc1 ?
Cneo AK release: -1; S100A4 inh HTS: -2; C2C12 statin: 14; SIRT5 block: 32*!; PGC1a acetyl inh: 9; rRNA inh HTS: 1

Results for C/C(=N/NC(=O)c1ccc2c(c1)OCO2)c1cccc(NC(=O)C(C)(C)C)c1 ?
Cneo AK release: 3; C2C12 statin: 111*; PGC1a acetyl inh: 18

How did O=C(C[C@@H]1C[C@@H]2c3cc(NC(=O)Nc4ccc(C(F)(F)F)cc4)ccc3O[C@@H]2[C@@H](CO)O1)NCc1cccnc1 do in these assays?
Cneo AK release: -3; S100A4 inh HTS: -1; C2C12 statin: 5; SIRT5 block: -2; PGC1a acetyl inh: 13; rRNA inh HTS: 0

Results for Cc1ccc(C)c(-c2csc(N)c2C(=O)OC(C)C)c1 ?
PGC1a acetyl inh: -13

Results for C[C@H](CO)N1C[C@H](C)[C@@H](CN(C)C(=O)CCC(F)(F)F)OCCCC[C@H](C)Oc2ccc(NS(=O)(=O)c3ccc(Cl)cc3)cc2C1=O ?
Cneo AK release: -5; S100A4 inh HTS: 11; SIRT5 block: 13; PGC1a acetyl inh: -1; rRNA inh HTS: -1

What do the screens show for `COC(=O)c1ccc(=O)c2nc3/c(=C/O)c(O)cc(=O)c3[nH]c12`?
Cneo AK release: -1; S100A4 inh HTS: -16; C2C12 statin: 12; SIRT5 block: 20*; PGC1a acetyl inh: 6; rRNA inh HTS: -13

Results for COc1ccccc1C(NC(C)=O)c1cc(Cl)c2cccnc2c1O (stereo not drawn) ?
Cneo AK release: -2; S100A4 inh HTS: -3; C2C12 statin: 3; SIRT5 block: -5; PGC1a acetyl inh: 46*; rRNA inh HTS: 4

Results for Cc1noc(C)c1S(=O)(=O)N(C)C[C@@H]1OCCCC[C@@H](C)Oc2ccc(NC(=O)Cc3ccccc3)cc2C(=O)N([C@@H](C)CO)C[C@@H]1C ?
S100A4 inh HTS: 4; SIRT5 block: 3; PGC1a acetyl inh: 3; rRNA inh HTS: -1

Results for CN1CCN(C(=O)C[C@@H]2C[C@H]3c4cc(NC(=O)Cc5ccncc5)ccc4O[C@H]3[C@@H](CO)O2)CC1 ?
Cneo AK release: -3; S100A4 inh HTS: -23; C2C12 statin: 2; SIRT5 block: -3; PGC1a acetyl inh: 2; rRNA inh HTS: 5

What do the screens show for `CCNC(=O)C[C@@H]1CC[C@H]2[C@H](COc3ccc(NC(=O)c4cccc(C(F)(F)F)c4)cc3C(=O)N2C)O1`?
Cneo AK release: -3; C2C12 statin: -16; PGC1a acetyl inh: -6; rRNA inh HTS: -2

How did COc1cc(C)ccc1OCCCOc1c(Cl)cccc1Cl do in these assays?
Cneo AK release: -2; S100A4 inh HTS: -1; SIRT5 block: -1; PGC1a acetyl inh: -1
